These results are taken from publication PMC7733813 (Proceedings of the National Academy of Sciences of the …, 2020).

The subject of test [1] is Col1a1, Alpl, Bglap expression in mouse primary osteoblasts. Briefly: qPCR of genes implicated in osteoblastic bone formation in primary osteoblasts. The class given is cell-based. The conditions noted are these: with or without Sema4D-Fc, vs vehicle control.
In a further test the test system is ovariectomized mice. In kind it is in vivo, mouse. To be noted: OVX mice, 5 µmol/kg i.v. once weekly, 4 wk, vs vehicle. A digest of the protocol:
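C57BL/6J ovariectomized mice, kept specific-pathogen-free, were given test compound i.v. once weekly for 4 wk. Sham-operated and vehicle groups served as controls. Bones were fixed in 70% ethanol and scanned by µCT, and 3D structural indices were computed. Undecalcified tibiae were embedded in glycol methacrylate and cut into 5 µm sections. Sections were stained with toluidine blue for osteoblast parameters and TRAP for osteoclast parameters. Data are mean ± SEM.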

Test [2] has as its system mouse primary osteoblasts (calvarial cells). Briefly: Bone nodule formation in primary calvarial cells, alizarin red S staining. The class given is cell-based. The conditions noted are these: 10 µg/mL mouse Sema4D-Fc; peptide 0.05, 0.5, 5 µM; 21 d.
A further test has as its target T1, mouse PlxnB1 (Mus musculus, UniProt Q8CJH3).
T1 sequence (Q8CJH3 20-479 limits assumed): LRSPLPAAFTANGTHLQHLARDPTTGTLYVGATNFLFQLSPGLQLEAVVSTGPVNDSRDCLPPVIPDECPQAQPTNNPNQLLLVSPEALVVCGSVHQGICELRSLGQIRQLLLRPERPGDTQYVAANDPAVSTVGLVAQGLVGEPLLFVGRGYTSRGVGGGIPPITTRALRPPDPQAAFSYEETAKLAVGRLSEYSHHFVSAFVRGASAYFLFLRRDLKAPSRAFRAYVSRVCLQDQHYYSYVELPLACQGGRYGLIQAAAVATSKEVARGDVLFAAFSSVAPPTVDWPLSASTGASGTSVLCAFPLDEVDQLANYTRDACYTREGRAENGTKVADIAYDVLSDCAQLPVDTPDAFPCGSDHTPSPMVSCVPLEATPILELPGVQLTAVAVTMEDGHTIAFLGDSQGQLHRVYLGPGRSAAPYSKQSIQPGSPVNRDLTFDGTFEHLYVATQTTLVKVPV
Briefly: Surface plasmon resonance. The class given is binding.

SMILES strings stand for the structures. Where a SMILES comes first, the peptide text is derived from it. Bridges are numbered along the chain shown (N, C = ends). Roman numbers before positions name the chains, in order. [ ]: non-standard residue; d: D form. PEG3 = NCCOCCOCCOCCC(=O)O; Dap = NC[C@H](N)C(=O)O

On to `CC[C@H](C)[C@@H]1NC(=O)[C@H](Cc2ccc(O)cc2)NC(=O)[C@@H]2CCCN2C(=O)[C@H](CCCNC(=N)N)NC(=O)[C@@H](Cc2c[nH]c3ccccc23)NC(=O)CSC[C@@H](C(=O)NCC(=O)NCCOCCOCCOCCC(=O)NC[C@H](NC(=O)CCOCCOCCOCCNC(=O)CNC(=O)[C@@H]2CSCC(=O)N[C@H](Cc3c[nH]c4ccccc34)C(=O)N[C@@H](CCCNC(=N)N)C(=O)N3CCC[C@H]3C(=O)N[C@@H](Cc3ccc(O)cc3)C(=O)N[C@@H]([C@@H](C)CC)C(=O)N[C@@H](CCC(=O)O)C(=O)N[C@@H](CCCNC(=N)N)C(=O)N[C@@H](Cc3c[nH]c4ccccc34)C(=O)N[C@@H]([C@@H](C)O)C(=O)NCC(=O)N[C@@H](CCCNC(=N)N)C(=O)N[C@@H](CC(C)C)C(=O)N[C@@H]([C@@H](C)CC)C(=O)N[C@@H](C(C)C)C(=O)N2)C(N)=O)NC(=O)[C@H](C(C)C)NC(=O)[C@H]([C@@H](C)CC)NC(=O)[C@H](CC(C)C)NC(=O)[C@H](CCCNC(=N)N)NC(=O)CNC(=O)[C@H]([C@@H](C)O)NC(=O)[C@H](Cc2c[nH]c3ccccc23)NC(=O)[C@H](CCCNC(=N)N)NC(=O)[C@H](CCC(=O)O)NC1=O` [PB1d6A9] (I: {CH2CO}-[dW]RPYIERWTGRLIVCG[PEG3][Dap]-NH2 / II: {CH2CO}-[dW]RPYIERWTGRLIVCG[PEG3]; amide I:18-II:C; thioether I:N-I:15, II:N-II:15), for which, in test [1], the “expression of Col1a1, Alpl and Bglap” value is on record as “enhanced”. For the same compound, the “bone loss, µCT of femurs” value in the test with ovariectomized mice is listed as “clear suppression of bone loss”. Also, the “bone nodule formation (alizarin red S)” value in test [2] is “dose-dependent increases in bone formation”. This compound came in with a Kd on mouse PlxnB1 of 200 pM. Moreover, on mouse PlxnB1 (PB1d6A9 vs PB1m6A9), the “decrease in dissociation rate of dimer over monomer, mouse PlxnB1” value was found to be 10 fold; the “improvement in KD of dimer over monomer, mouse PlxnB1” value is recorded as approximately 220 fold; the “increase in association rate of dimer over monomer, mouse PlxnB1” value turned out to be 22 fold.

For orientation: Kd means the constant that tells how readily two partners part at equilibrium.
